Article PMC7112006 (Bioorganic Chemistry, 2010)

What was measured:
[1] = tested on: human T-lymphocyte cells (Molt4/C8); assay: Cytostatic assay, inhibition of tumor cell proliferation; format: cell-based; conditions: Molt4/C8, read-out: IC50 (50% inhibitory concentration, tumor cell proliferation)
[2] = target: T1, human recombinant thymidine phosphorylase (Homo sapiens, UniProt P19971); assay: Thymidine phosphorylase assay, conversion to the free base; format: biochemical; conditions: purified recombinant enzyme, 100 μM substrate, 20, 40 and 60 min; data not shown
T1 sequence (P19971 11-482): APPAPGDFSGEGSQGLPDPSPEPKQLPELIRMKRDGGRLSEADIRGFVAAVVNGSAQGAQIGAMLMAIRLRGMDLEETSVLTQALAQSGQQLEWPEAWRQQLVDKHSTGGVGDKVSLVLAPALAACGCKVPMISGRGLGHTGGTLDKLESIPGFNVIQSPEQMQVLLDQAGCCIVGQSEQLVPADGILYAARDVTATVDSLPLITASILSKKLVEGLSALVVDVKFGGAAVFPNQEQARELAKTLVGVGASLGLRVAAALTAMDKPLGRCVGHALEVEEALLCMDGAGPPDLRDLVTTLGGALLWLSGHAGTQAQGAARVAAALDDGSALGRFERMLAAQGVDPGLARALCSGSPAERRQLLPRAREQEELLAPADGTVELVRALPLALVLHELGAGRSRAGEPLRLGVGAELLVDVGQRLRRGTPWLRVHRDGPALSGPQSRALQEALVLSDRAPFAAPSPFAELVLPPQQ
Procedure, shortened: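 Aliquots taken at 20, 40 and 60 min and heat-inactivated at 95 °C for 3 min. Free base quantified by RP-8 HPLC with phosphate/heptane sulfonate (pH 3.2) to acetonitrile gradient; UV detection at 267 nm.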

[3] = target: uridine phosphorylase type 1 (Homo sapiens, UniProt Q16831); assay: Uridine phosphorylase assay, conversion to the free base; format: biochemical; conditions: purified recombinant enzyme, 100 μM substrate, 20, 40 and 60 min; data not shown
Procedure, shortened: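 Samples taken at 20, 40 and 60 min and heated at 95 °C for 3 min. Nucleoside and free base separated on RP-8 HPLC with phosphate/heptane sulfonate (pH 3.2) to acetonitrile gradient; UV detection at 267 nm.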

Chain of uridine phosphorylase type 1 (Q16831 whole entry): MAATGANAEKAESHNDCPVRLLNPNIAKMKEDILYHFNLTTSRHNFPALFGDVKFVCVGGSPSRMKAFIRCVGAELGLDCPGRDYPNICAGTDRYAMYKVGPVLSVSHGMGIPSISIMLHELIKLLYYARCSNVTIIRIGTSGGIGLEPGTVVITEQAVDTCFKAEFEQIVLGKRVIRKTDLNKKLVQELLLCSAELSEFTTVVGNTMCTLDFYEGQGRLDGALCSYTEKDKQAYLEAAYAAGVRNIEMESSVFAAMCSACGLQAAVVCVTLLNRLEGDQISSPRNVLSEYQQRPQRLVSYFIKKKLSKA

SMILES | IC50 [1] [µM] | further results
Nc1ncnc2c1ncn2[C@@H]1O[C@H](CO)[C@@H](O)[C@H](F)[C@H]1O [3g, 9-(3-Deoxy-3-fluoro-β-D-glucopyranosyl)adenine] | 183 ± 24 | –
Cc1cn([C@H]2C[C@H](O)[C@@H](CO)O2)c(=O)[nH]c1=O [thymidine] | – | hydrolysis to the free pyrimidine base by thymidine phosphorylase (TPase) [2]: readily converted
Nc1ccn([C@@H]2O[C@H](CO)[C@@H](O)[C@H](F)[C@H]2O)c(=O)n1 [3f, 1-(3-Deoxy-3-fluoro-β-D-glucopyranosyl)cytosine] | 163 ± 21 | –
O=c1ccn([C@@H]2O[C@H](CO)[C@@H](O)[C@H]2O)c(=O)[nH]1 [uridine] | – | hydrolysis to the free pyrimidine base by uridine phosphorylase type I (UPase) [3]: readily converted
